In ChEMBL document CHEMBL1157779, “Merging the structural motifs of functionalized amino acids and alpha-aminoamides: compounds with significant anticonvulsant activities” (J Med Chem, 2010):
The source made the active and inactive calls.

Tests used:
[1] = tested on: Mus musculus; assay: Anticonvulsant activity in albino mouse assessed as protection against subcutaneous metrazole-induced seizures up to 300 mg/kg, ip after 4 hrs; format: functional, organism-based; design: dose 300 mg/kg
Method in brief: (§1)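 Male albino Carworth Farms No. 1 mice dosed ip under NIH Anticonvulsant Screening Program; subcutaneous Metrazol seizure challenge at 0.5 and 4 h after doses up to 300 mg/kg.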

[2] = species on record: Mus musculus; assay: Protective index, ratio of TD50 for albino mouse to anticonvulsant ED50 for albino mouse; format: functional
[3] = tested on: Mus musculus; assay: Antiinflammatory activity in albino mouse assessed as reduction in formalin-induced late inflammation at 15 mg/kg, ip relative to control; format: functional; design: scale not given: the % may be the effect or the level left; conditions: route intraperitoneal
Method in brief: (§2)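 Male albino mice, 16 per trial (8 given vehicle ip, 8 given 15 mg/kg ip); 0.5% formalin injected into hind paw; paw-licking time recorded in 2 min intervals for 45 min; acute and late (inflammatory) phases expressed as percent of control.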

[4] = tested on: Mus musculus; assay: Anticonvulsant activity in ip dosed albino mouse assessed as protection against 6 Hz electric shock-induced seizures after […]; format: functional
[5] = tested on: Rattus norvegicus; assay: Anticonvulsant activity in po dosed Sprague-Dawley albino rat assessed as inhibition of maximal electroshock-induced seizures after 0.5 hrs; format: functional
[6] = tested on: Mus musculus; assay: Anticonvulsant activity in albino mouse assessed as protection against subcutaneous metrazole-induced seizures up to 300 mg/kg, ip after 0.5 hrs; format: functional, organism-based; design: dose 300 mg/kg; method in brief: as §1
[7] = tested on: Mus musculus; assay: Anticonvulsant activity in ip dosed albino mouse assessed as inhibition of maximal electroshock-induced seizures after […]; format: functional
[8] = tested on: Mus musculus; assay: Antiinflammatory activity in albino mouse assessed as reduction in formalin-induced acute inflammation at 15 mg/kg, ip relative to control; format: functional; design: scale not given: the % may be the effect or the level left; conditions: route intraperitoneal; method in brief: as §2
[9] = tested on: Rattus norvegicus; assay: Antiallodynic activity in Sprague-Dawley albino rat sciatic nerve ligation model of neuropathic pain assessed as fold attenuation of mechanical allodynia at 12 mg/kg, ip after 1 hr relative to control; format: functional; conditions: route intraperitoneal
Method in brief: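 Male albino Sprague-Dawley rats; sciatic nerve ligated on right side, sham exposure on left; after 7 d recovery, animals on wire mesh platform, 30–60 min acclimation. Baseline 50% paw withdrawal threshold by calibrated von Frey fibres held 6 s, stepping down after a positive response; threshold re-measured after 12 mg/kg ip at time-to-peak effect in MES test.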

[10] = tested on: Rattus norvegicus; assay: Behavioral toxicity in po dosed Sprague-Dawley albino rat after 0.5 hrs; format: organism-based; conditions: in vivo
Method in brief: (§3)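 Oral dosing in male albino Sprague-Dawley rats with behavioral toxicity observation at set times after dosing, doses up to 500 mg/kg.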

[11] = species on record: Rattus norvegicus; assay: Protective index, ratio of TD50 for Sprague-Dawley albino rat to anticonvulsant ED50 for Sprague-Dawley albino rat; format: functional
Method in brief: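 Rat, oral: behavioral-toxicity TD50 divided by MES ED50, both in mg/kg.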

[12] = (§4) Behavioral toxicity in po dosed Sprague-Dawley albino rat; format: organism-based; conditions: Sprague-Dawley, in vivo
[13] = tested on: Mus musculus; assay: Antiinflammatory activity in albino mouse assessed as reduction in formalin-induced late inflammation at 16 mg/kg, ip; format: functional, organism-based; design: dose 16 mg/kg
[14] = tested on: Mus musculus; assay: Anticonvulsant activity in ip dosed albino mouse assessed as protection against 6 Hz electric shock-induced seizures after 0.5 hrs; format: functional
Method in brief: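 Psychomotor 6 Hz (32 mA) seizure model in male albino Carworth Farms No. 1 mice given compound ip; ED50 in mg/kg.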

[15] = Behavioral toxicity in po dosed Sprague-Dawley albino rat after 0.25 to 4 hrs; format: organism-based; conditions: in vivo; method in brief: as §3
[16] = tested on: Rattus norvegicus; assay: Anticonvulsant activity in po dosed Sprague-Dawley albino rat assessed as inhibition of maximal electroshock-induced seizures after 0.25 to 2 hrs; format: functional
Method in brief: (§5)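 Male albino Sprague-Dawley rats dosed orally; maximal electroshock seizures, protection scored as blockade of hind limb extension, tested at set times after dosing; ED50 in mg/kg from quantitative evaluation for active compounds.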

[17] = Behavioral toxicity in po dosed Sprague-Dawley albino rat after 1 hr; format: organism-based; conditions: Sprague-Dawley, in vivo; method in brief: as §3
[18] = tested on: Mus musculus; assay: Anticonvulsant activity in ip dosed albino mouse assessed as inhibition of maximal electroshock-induced seizures after 4 hrs; format: functional
Method in brief: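 Male albino Carworth Farms No. 1 mice given compound ip; maximal electroshock applied and protection scored as blockade of hind limb extension; identification screening, then ED50 (mg/kg) from quantitative testing for active compounds.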

[19] = tested on: Mus musculus; assay: (§6) Toxicity in ip dosed albino mouse after 0.5 hrs by rotarod test; format: organism-based; conditions: in vivo, 0.5 h
[20] = Toxicity in ip dosed albino mouse after 4 hrs by rotarod test; format: organism-based; conditions: in vivo
Method in brief: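 Male albino Carworth Farms No. 1 mice dosed ip; neurological impairment by rotorod test at set times; TD50 (mg/kg) determined for compounds active in MES.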

[21] = tested on: Mus musculus; assay: Anticonvulsant activity in ip dosed albino mouse assessed as inhibition of maximal electroshock-induced seizures after 0.5 hrs; format: functional
[22] = as §6; format: organism-based; conditions: albino, in vivo
[23] = tested on: Rattus norvegicus; assay: Anticonvulsant activity in po dosed Sprague-Dawley albino rat assessed as inhibition of maximal electroshock-induced seizures after 1 hr; format: functional; method in brief: as §5
[24] = Behavioral toxicity in po dosed Sprague-Dawley albino rat after […]; format: organism-based; conditions: in vivo
[25] = tested on: Rattus norvegicus; assay: Anticonvulsant activity in po dosed Sprague-Dawley albino rat assessed as inhibition of maximal electroshock-induced seizures after 4 hrs; format: functional; method in brief: as §5
[26] = (§7) Behavioral toxicity in po dosed Sprague-Dawley albino rat after 4 hrs; format: organism-based; conditions: Sprague-Dawley, in vivo; method in brief: as §3
[27] = tested on: Rattus norvegicus; assay: as §4; format: organism-based; conditions: in vivo
[28] = tested on: Rattus norvegicus; assay: Anticonvulsant activity in po dosed Sprague-Dawley albino rat assessed as inhibition of maximal electroshock-induced seizures; format: functional; method in brief: as §5
[29] = tested on: Rattus norvegicus; assay: as §7; format: organism-based; conditions: in vivo, 4 h; method in brief: as §3
[30] = tested on: Rattus norvegicus; assay: Anticonvulsant activity in po dosed Sprague-Dawley albino rat assessed as inhibition of maximal electroshock-induced seizures after 2 hrs; format: functional
[31] = Toxicity in ip dosed albino mouse after […] by rotarod test; format: organism-based; conditions: in vivo

In the case of `COC[C@@H](NC(C)=O)C(=O)NCc1ccc(OCc2cccc(F)c2)cc1`, the Activity [1] is reported as “inactive”, the “Ratio TD50/ED50” value [2] is reported as 2 and the Activity [3] is reported as 44%. For the same compound, the ED50 [4] was 10 mg/kg, the ED50 [5] was 14 mg/kg and the Activity [6] was “inactive”. The ED50 [7] was 13 mg/kg, the Activity [8] was 35% and the “fold change (FC)” value [9] was 11.2. For the same compound, the TD50 [10] was greater than 500 mg/kg and the “Ratio TD50/ED50” value [11] was greater than 36.

With `COC[C@@H](NC(C)=O)C(=O)NCc1ccccc1` [LACOSAMIDE] the TD50 [12] was greater than 500 mg/kg, the Activity [1] was “inactive” and the Activity [6] was “inactive”. For the same compound, the Activity [13] was “Active”.

For `COC[C@@H](NC(C)=O)C(=O)NCc1ccc(Oc2cccc(F)c2)cc1`, the ED50 [14] was 10 mg/kg, the “Ratio TD50/ED50” value [2] was 4.2 and the ED50 [7] was 5.5 mg/kg. It also gave a TD50 [15] greater than 10 mg/kg and an ED50 [16] of less than 10 mg/kg.

For `COC[C@@H](NC(C)=O)C(=O)NCc1ccc(OCc2ccccc2)cc1`, the TD50 at 1 h [17] was greater than 250 mg/kg, the “Ratio TD50/ED50” value [2] was 3.8 and the ED50 [7] was 5.8 mg/kg. For the same compound, the “Ratio TD50/ED50” value [11] was greater than 45.

For `CCC1(c2ccccc2)C(=O)NC(=O)NC1=O`, the Activity [1] was “inactive” and the Activity [6] was “inactive”.

In the case of `COC[C@H](NC(C)=O)C(=O)NCc1ccc(OCc2cccc(F)c2)cc1`, the Activity [1] is reported as “inactive” and the Activity [6] is reported as “inactive”.

In the case of `CC(=O)N[C@@H](C(=O)NCc1ccc(OCc2cccc(F)c2)cc1)C(C)(C)C`, the ED50 [18] is reported as greater than 300 mg/kg, the TD50 [19] is reported as greater than 300 mg/kg and the Activity [1] is reported as “inactive”. For the same compound, the TD50 at 4 h [20] was 300 mg/kg and the Activity [6] was “inactive”.

Compound `COC[C@@H](NC(C)=O)C(=O)NCc1ccc(/C=C/c2cccc(F)c2)cc1` has an ED50 [21] of 30 mg/kg, a TD50 at 0.5 h [22] of 100 mg/kg and an ED50 [23] of 30 mg/kg. The ED50 [4] was less than 30 mg/kg, the TD50 at […] [24] was greater than 30 mg/kg and the ED50 [25] was 30 mg/kg.

For `CC(=O)NC(C(=O)NCc1ccc(OCc2cccc(F)c2)cc1)c1ccccn1` (racemic), the ED50 [21] was 28 mg/kg, the Activity [1] was “inactive” and the TD50 at 4 h [26] was greater than 30 mg/kg. For the same compound, the Activity [6] was “inactive”.

In the case of `CC(=O)N[C@@H](C(=O)NCc1ccc(OCc2cccc(F)c2)cc1)C(C)C`, the ED50 [18] is reported as greater than 300 mg/kg, the TD50 [27] is reported as greater than 30 mg/kg and the Activity [1] is reported as “inactive”. For the same compound, the TD50 at 4 h [20] was greater than 300 mg/kg, the Activity [6] was “inactive” and the ED50 [28] was greater than 30 mg/kg.

Work on `COC[C@@H](NC(C)=O)C(=O)NCc1ccc(-c2cccc(F)c2)cc1` yielded an ED50 [21] of 10 mg/kg, a TD50 [27] greater than 500 mg/kg and a TD50 at 0.5 h [22] of 100 mg/kg. The ED50 [23] was 2.4 mg/kg, the ED50 [4] was less than 30 mg/kg and the “Ratio TD50/ED50” value [11] was greater than 250.

Work on `COC[C@@H](NC(C)=O)C(=O)NCc1ccc(OCCc2cccc(F)c2)cc1` yielded an ED50 [21] of 30 mg/kg, an ED50 [18] of 30 mg/kg and a TD50 at 0.5 h [22] of 30 mg/kg.

`CC(=O)N[C@H](C)C(=O)NCc1ccc(OCc2cccc(F)c2)cc1` gave an ED50 [21] greater than 30 mg/kg, an ED50 [18] of less than 100 mg/kg and a TD50 [19] greater than 300 mg/kg. The Activity [1] was “inactive”, the TD50 [29] was greater than 500 mg/kg and the Activity [6] was “inactive”. The ED50 [25] was 31 mg/kg, the ED50 [28] was 21 mg/kg and the “Ratio TD50/ED50” value [11] was greater than 16.

With `CCCC(CCC)C(=O)[O-].[Na+]` [VALPROATE SODIUM] the Activity [1] was “inactive”, the Activity [6] was “inactive” and the ED50 [7] was 270 mg/kg.

For `COC[C@@H](NC(C)=O)C(=O)NCc1ccc(COc2cccc(F)c2)cc1`, the ED50 [30] was 19 mg/kg, the “Ratio TD50/ED50” value [2] was 1.8 and the TD50 at […] [31] was 10 mg/kg. The ED50 [7] was 5.9 mg/kg and the “Ratio TD50/ED50” value [11] was greater than 21.
